Test results as given in ChEMBL document CHEMBL3243947 (J Med Chem, 1979).
Structures can show the parent of a compound that is named as a salt.

Experiments:
[1] = Negative inotropic activity in New Zealand White rabbit isolated atria assessed as reduction of tissue contractility after 15 mins; set-up: species or system Oryctolagus cuniculus, Cardiac atrium; details: 0.25 h
Procedure, shortened: (§1)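 Isolated atria stabilized 90 min, paced by 2-ms pulses via platinum electrodes near SA node at 2.5× threshold voltage (threshold found at 240 pulses/min, mean of three). MDF averaged over three determinations. Drug added cumulatively without washout, reading 15 min after each dose, until MDF fell ~60%. Percent decrease in MDF or peak height plotted against log molar concentration and fitted by linear regression. Log ED40 read graphically. Three tissues per compound, averaged with SD.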

[2] = Selectivity index, ratio of pED40 for tissue contractility to pED40 for maximum driving response in New Zealand White rabbit isolated atria; set-up: species or system Oryctolagus cuniculus, Cardiac atrium
Procedure, shortened: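 Ratio of ED40 for contractility to ED40 for MDF. Both come from the same cumulative 15-min dosing of paced isolated atria, with three tissues per compound.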

[3] = Octanol-phosphate buffer partition coefficient, log P of the compound; format: physicochemical
Procedure, shortened: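 Compound stock in octanol-saturated buffer, about 0.05 mg/mL. Shaken with octanol 2 h at 37 °C, 200 oscillations/min, then centrifuged 2000 rpm for 4 min. Buffer-phase UV absorbance at λmax near 300 nm measured before and after. P = (Astd − Aext)/(Aext·f), with f the octanol:buffer volume ratio. Run in triplicate.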

[4] = test system: Heart; assay: Antiarrhythmic activity in New Zealand White rabbit isolated atria assessed as reduction of maximum driving frequency after 15 mins; format: functional, Oryctolagus cuniculus; procedure, shortened: as §1
[5] = test system: Heart; assay: Antiarrhythmic activity in New Zealand White rabbit isolated atria assessed as reduction of maximum driving frequency after 15 mins in presence of 4X10'-8 M propranolol; format: functional, Oryctolagus cuniculus; procedure, shortened: as §1
[6] = Selectivity index, ratio of pED40 for tissue contractility to pED40 for maximum driving response in New Zealand White rabbit isolated atria in presence of 4X10'-8 M propranolol; set-up: species or system Oryctolagus cuniculus, Cardiac atrium
[7] = Negative inotropic activity in New Zealand White rabbit isolated atria assessed as reduction of tissue contractility after 15 mins in presence of 4X10'-8 M propranolol; set-up: species or system Oryctolagus cuniculus, Cardiac atrium; details: 0.25 h; procedure, shortened: as §1

pED40 [1]	logP [3]	pED40 [7]	Structure (SMILES)	Selectivity Index [2]	pED40 [4]	pED40 [5]	Selectivity Index [6]
5.53	2.71		Br.CC(C)NCC(O)COc1c(Br)cc(Br)c2ccccc12 (stereo unspecified)	0.4	5.1		
5.26	2		CC(C)NCC(O)COc1ccc(Cl)c2ccccc12 (stereo unspecified)	0.9	5.2		
4.92	-0.27		CC(C)NCC(O)COc1ccc(N)c2ccccc12.Cl (stereo unspecified)	1.6	5.02		
3.35	-0.51		CC(C)NCC(O)COc1ccc(S(N)(=O)=O)c2ccccc12.Cl (stereo unspecified)	1.7	3.58		
5.38	2.08		CCCCNCC(O)COc1cccc2ccccc12 (stereo unspecified)	1.8	5.64		
5.4	1.28		COCCCNCC(O)COc1cccc2ccccc12 (stereo unspecified)	1.5	5.45		
4.47	-0.19		Cl.NCCCNCC(O)COc1cccc2ccccc12 (stereo unspecified)	1	4.5		
	0.31	4.79	Cl.NC(=O)CCCNCC(O)COc1cccc2ccccc12 (stereo unspecified)			4.89	1.4
3.02	0.21		Cl.O=C(O)CCCNCC(O)COc1cccc2ccccc12 (stereo unspecified)	2	3.41		
3.06	-1.89		C[N+](C)(C)CCCNCC(O)COc1cccc2ccccc12.Cl.[Cl-] (stereo unspecified)	1.1	3.08		
4.39	0.39		CC(C)NCC(O)COc1ccc(O)c2ccccc12 (stereo unspecified) [4-HYDROXYPROPRANOLOL SULFATE]	1.8	4.6		
5.21			CC(C)NCC(O)COc1cccc2ccccc12 (stereo unspecified) [PROPRANOLOL]		5.43		
